Experimental data reported in ChEMBL document CHEMBL2146365, “Design and synthesis of EGFR dimerization inhibitors and evaluation of their potential in the treatment of psoriasis” (Bioorg Med Chem, 2012).

Tests used:
[1] = biological target: Epidermal growth factor receptor (Homo sapiens) (UniProt P00533); test: Inhibition of EGFR-mediated ERK1 phosphorylation in HPV-16 transformed human CCD-1106 cells at 116.8 uM after 30 mins by densitometric analysis; assay type: cell-based
Summary of the method: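 CCD-1106 cells were treated with compound for 30 min at 37 °C, then stimulated with EGF. Lysates were separated by SDS-PAGE, blotted to nitrocellulose and blocked in 3% BSA/NaTT. Blots were probed with p-ERK (E-4) or p-p38 (D-8) antibodies, detected by ECL and quantified by densitometry.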

HaCaT [2] = test: Cytotoxicity against human HaCaT cells assessed as LDH release after 24 hrs by CYTOX-96 assay; assay type: functional; settings: read-out: LD50 (the source's name)
Summary of the method: (§1)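 LDH release was read with the CytoTox 96 kit following the kit protocol after 6 or 24 h drug exposure. Cells were seeded at 10,000/well and attached overnight. Eight concentrations were run with six in-plate replicates; DMSO was <1% in all wells, with medium-only blanks. LD₅₀ is reported as mean ± S.E.M., n = 6. CCD-1106 were grown in supplemented keratinocyte SFM; HaCaT in DMEM/10% FBS.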

HaCaT [3] = test: Induction of apoptosis in human HaCaT cells assessed as late phase apoptotic/necrotic cells at 111.6 uM after 9 hrs by AnnexinV-FITC/propidium iodide based FACS flow cytometry; assay type: functional
Summary of the method: (§2)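 HaCaT cells at 10^6 cells/ml were attached overnight and exposed to vehicle, 111.6, 223.2 or 446 µM for 9 h. Cells were then trypsinized, washed in ice-cold PBS and stained with Annexin V-FITC/PI. FACScan analysis used FL1/FL2, 10,000 events per sample, scatter gating, and quadrants set with single-stain controls. Runs were in triplicate and results are means of two experiments.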

[4] = Growth inhibition of HPV-16 transformed human CCD-1106 cells after 72 hrs by MTT assay; assay type: functional; settings: CCD-1106, 72 h
Summary of the method: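 Cells were seeded at 10,000 cells/well in keratinocyte serum-free medium with L-glutamine, bovine pituitary extract and EGF, at 37 °C under 5% CO2, and attached overnight. Eight drug concentrations were run with six in-plate replicates, DMSO <1%, for 72 h. MTT (0.5 mg/ml) was added for 2 h, formazan was dissolved in 90% isopropanol/10% DMSO and A590 was read. Growth is expressed relative to the untreated control.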

HaCaT [5] = test: Induction of apoptosis in human HaCaT cells assessed as early phase apoptotic cells at 446 uM after 9 hrs by AnnexinV-FITC/propidium iodide based FACS flow cytometry; assay type: functional; summary of the method: as §2
HaCaT [6] = test: Cytotoxicity against human HaCaT cells assessed as LDH release after 6 hrs by CYTOX-96 assay; assay type: functional; settings: read-out: LD50 (the source's name); summary of the method: as §1
[7] = Cytotoxicity against HPV-16 transformed human CCD-1106 cells assessed as LDH release after 6 hrs by CYTOX-96 assay; assay type: functional; settings: CCD-1106, 6 h, read-out: LD50 (the source's name); summary of the method: as §1
[8] = Antioxidant activity in bovine brain assessed as inhibition of iron-ascorbate-induced lipid peroxidation by thiobarbituric acid test; assay type: functional, tissue-based, Bos taurus
Summary of the method: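 Hit compounds were tested for inhibition of lipid peroxidation by the thiobarbituric acid (TBA) assay. Propyl gallate served as the standardizing positive control, tested at 100 µM.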

HaCaT [9] = test: Growth inhibition of human HaCaT cells after 72 hrs by neutral red uptake assay; assay type: functional
Summary of the method: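 Neutral red uptake assay over 72 h. Cells were seeded at 10,000 cells/well and attached overnight, then exposed to eight concentrations with six replicates (DMSO <1%). CCD-1106 were grown in keratinocyte SFM with supplements. HaCaT were grown in DMEM with 10% FBS and 2 mM L-glutamine. NHEK (pooled adult) were grown in keratinocyte growth medium with supplement. Values are means, n = 6, against the untreated control.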

HaCaT [10] = test: Induction of apoptosis in human HaCaT cells assessed as early phase apoptotic cells at 111.6 uM after 9 hrs by AnnexinV-FITC/propidium iodide based FACS flow cytometry; assay type: functional; summary of the method: as §2

Epidermal growth factor receptor (Homo sapiens), sequence (P00533 whole entry): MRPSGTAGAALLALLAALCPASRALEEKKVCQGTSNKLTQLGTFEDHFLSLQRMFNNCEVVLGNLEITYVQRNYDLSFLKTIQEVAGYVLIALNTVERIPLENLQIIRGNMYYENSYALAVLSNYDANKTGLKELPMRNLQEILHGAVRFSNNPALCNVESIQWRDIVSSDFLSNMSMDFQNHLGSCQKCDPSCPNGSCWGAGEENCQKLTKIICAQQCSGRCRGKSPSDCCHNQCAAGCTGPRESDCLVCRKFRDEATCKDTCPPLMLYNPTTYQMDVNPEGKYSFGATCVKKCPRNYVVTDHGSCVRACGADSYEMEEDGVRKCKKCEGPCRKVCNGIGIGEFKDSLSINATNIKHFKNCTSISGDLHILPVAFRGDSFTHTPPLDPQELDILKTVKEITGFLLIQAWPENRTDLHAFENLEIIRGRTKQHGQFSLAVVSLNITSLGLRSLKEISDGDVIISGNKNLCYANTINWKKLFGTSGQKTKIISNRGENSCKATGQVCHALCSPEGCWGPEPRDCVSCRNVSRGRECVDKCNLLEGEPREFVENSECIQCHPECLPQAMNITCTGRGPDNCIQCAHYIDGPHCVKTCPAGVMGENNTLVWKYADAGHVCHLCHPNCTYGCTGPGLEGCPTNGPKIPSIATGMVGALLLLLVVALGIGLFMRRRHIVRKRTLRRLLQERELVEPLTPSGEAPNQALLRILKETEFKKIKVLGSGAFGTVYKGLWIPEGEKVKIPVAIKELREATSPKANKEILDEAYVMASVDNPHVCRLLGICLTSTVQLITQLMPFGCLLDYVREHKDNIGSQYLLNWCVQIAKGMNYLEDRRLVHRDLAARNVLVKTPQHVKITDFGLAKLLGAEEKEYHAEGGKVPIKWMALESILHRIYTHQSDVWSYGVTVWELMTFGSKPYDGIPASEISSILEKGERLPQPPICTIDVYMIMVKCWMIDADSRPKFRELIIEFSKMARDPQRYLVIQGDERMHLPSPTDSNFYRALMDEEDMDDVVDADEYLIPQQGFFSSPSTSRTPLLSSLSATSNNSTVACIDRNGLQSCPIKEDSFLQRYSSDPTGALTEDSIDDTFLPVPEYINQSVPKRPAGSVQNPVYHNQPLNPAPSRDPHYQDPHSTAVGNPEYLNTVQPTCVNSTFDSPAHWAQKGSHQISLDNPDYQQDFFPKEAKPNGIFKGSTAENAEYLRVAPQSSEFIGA

CCOc1cc(/C=N\Nc2nc3c(c(=O)n(C)c(=O)n3C)n2Cc2ccccc2)ccc1O
inhibition [1]: 39% | CC50 (HaCaT [2]): 446 µM | Activity (HaCaT [3]): 6% | GI50 ([4]; read-out: GI50): 2.69 µM | GI50 ([4]; read-out: pGI50 (converted)): 2.69 µM | Activity (HaCaT [5]): 24% | CC50 (HaCaT [6]): 446 µM | CC50 [7]: > 446 µM | IC50 [8]: 8 µM | GI50 (HaCaT [9]): 22 µM | Activity (HaCaT [10]): 12%
